Data set [1] can be described thus: Plasma protein binding in dog at 2 uM incubated for 4 to 24 hrs by equilibrium dialysis method. The format is ADME, cell-free, Canis lupus familiaris. The conditions noted are these: time 4-24 hrs, read-out: PPB (converted). In short, it runs like this: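 Rapid equilibrium dialysis in mouse, rat, dog, monkey or human plasma for 4 or 24 h at 2 μM.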
The nature of data set [2]: Prodrug conversion in high fat diet-fed Beagle dog assessed as formation of N-(3-cyano-4-fluorophenyl)-4-(2-((3-ethynyloxetan-3-yl)amino)-2-oxoacetyl)-1,3,5-trimethyl-1H-pyrrole-2-carboxamide metabolite at 5 mg/kg, po measured for 96 hrs. The format is ADME, organism-based, Canis lupus familiaris. The note with it: in vivo.
The nature of data set [3]: Cytotoxicity against human HepG2.117 cells assessed as cell viability upto 50 uM. The conditions noted are these: hepg2.117, 50 µM. It counts as toxicity, cell-based.
A further data set has as its system Hepatitis B virus. Kind of data set: Antiviral activity against HBV infected in human primary hepatocyte cells assessed as decrease in HBV DNA production pre-infected cells with virus followed by compound treatment for 3 days and subsequent replacement of medium with compound measured after 4 days by qPCR analysis. It counts as functional, organism-based. In short, it runs like this:
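Primary human hepatocytes, 80,000/well, infected at MOI 100 in medium with 4% PEG, 2% DMSO, 10% FBS for 24 h, then washed. Compound from 2000 nM in 1/5 dilutions added on day 5 and refreshed on day 8. Medium collected on day 12; extracellular HBV DNA extracted and quantified by qPCR. n = 5 independent experiments.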
For orientation: Real-time PCR tracks product formation cycle by cycle.

A short description of data set [4]: Efflux ratio of apparent permeability in human Caco-2 cells at 1 uM incubated for 1 hr. The format is ADME, cell-based. In short, it runs like this: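 Bidirectional transport across Caco-2 cells in HBSS, pH 7.4, 0.1% final DMSO. Compound was tested at 1 or 2 μM for 1 h at 37 °C, 5% CO2. Apical and basal samples gave apparent permeability A→B and B→A, and the efflux ratio.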
On the technique in general: Caco-2 cells form a polarised layer with tight junctions and transporters.

The nature of data set [5]: Ratio of drug concentration in blood to plasma in rat at 5 uM incubated for 60 mins. The format is ADME, cell-free. In short, it runs like this:
(§1)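 Compound at 5 μM in whole blood of each species, 37 ± 1 °C for 60 min; blood-to-plasma ratio and red blood cell partitioning determined.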

The nature of data set [6]: Ratio of drug concentration in blood to plasma in dog at 5 uM incubated for 60 mins. The format is ADME, cell-free, Canis lupus familiaris. In short, it runs like this:
as §1

A short description of data set [7]: Volume of distribution at steady state in C57BL/6J mouse at 1 mg/kg, iv by LC-MS/MS analysis. The format is ADME, organism-based. The note with it: in vivo, read-out: Vdss. In short, it runs like this:
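Fasted males (C57BL6 mice, Sprague−Dawley rats, beagle dogs, cynomolgus monkeys) given a single IV dose of 1 mg/kg in 80% PEG 400 in water. Plasma concentrations measured by LC-MS/MS. Vss derived by noncompartmental analysis using nominal dose and nominal sampling times.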

A short description of data set [8]: Clearance in Sprague-Dawley rat at 1 mg/kg, iv by LC-MS/MS analysis. It counts as ADME, organism-based. The note with it: in vivo. In short, it runs like this: (§2)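 Single dose to fasted male C57BL6 mice, Sprague-Dawley rats, beagle dogs and cynomolgus monkeys, either IV at 1 mg/kg or PO as a solution at 5 mg/kg, in 80% PEG 400 in water. Plasma concentrations were measured by LC-MS/MS. PK parameters come from noncompartmental analysis using nominal doses and nominal sampling times.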

The nature of data set [9]: Tmax in Sprague-Dawley rat at 5 mg/kg, po by LC-MS/MS analysis. The format is ADME, organism-based. The note with it: in vivo. In short, it runs like this:
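Fasted males (C57BL6 mice, Sprague−Dawley rats, beagle dogs, cynomolgus monkeys) given a single oral solution dose of 5 mg/kg in 80% PEG 400 in water. Plasma sampled over time, analysed by LC-MS/MS. Noncompartmental analysis used nominal doses and nominal sampling times.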

Data set [10] is described as follows: Oral bioavailability in Sprague-Dawley rat at 5 mg/kg by LC-MS/MS analysis. The conditions noted are these: in vivo. It counts as ADME, organism-based. In short, it runs like this:
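Fasted male C57BL6 mice, Sprague–Dawley rats, beagle dogs, cynomolgus monkeys; single IV dose 1 mg/kg or PO solution 5 mg/kg in 80% PEG 400 in water; plasma concentrations measured, noncompartmental analysis with nominal doses and times; F from PO vs IV AUC.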

Data set [11] is described as follows: Half life in Beagle dog at 1 mg/kg, iv by LC-MS/MS analysis. The conditions noted are these: in vivo. It counts as ADME, organism-based, Canis lupus familiaris. In short, it runs like this: as §2
Data set [12] can be described thus: AUC (infinity) in Cynomolgous monkey at 1 mg/kg, iv by LC-MS/MS analysis. It counts as ADME, organism-based, Macaca fascicularis. The note with it: cynomolgus monkey, in vivo. In short, it runs like this:
as §2

The nature of data set [13]: Cmax in Cynomolgous monkey at 5 mg/kg, po by LC-MS/MS analysis. It counts as ADME, organism-based, Macaca fascicularis. The note with it: cynomolgus monkey, in vivo. In short, it runs like this: as §2
Data set [14] can be described thus: Half life in Cynomolgous monkey at 5 mg/kg, po by LC-MS/MS analysis. It counts as ADME, organism-based, Macaca fascicularis. The conditions noted are these: cynomolgus monkey, in vivo. In short, it runs like this: as §2
Data set [15] can be described thus: Toxicity in C57BL/6 mouse infected with AAV-Hepatitis B virus assessed as change in body weight at 15 to 50 mg/kg, po qd for 56 days followed by induction of compound washout period for 14 days. It counts as organism-based. The conditions noted are these: in vivo, 1680 h, dose 15-50 mg/kg, time 70 day.
Data set [16] in a line: Toxicity in C57BL/6 mouse infected with AAV-Hepatitis B virus assessed as change in ALT level at 15 mg/kg, po bid for 56 days followed by induction of compound washout period for 14 days. The note with it: in vivo, 1680 h, time 70 day. It counts as organism-based.
Data set [17] is described as follows: Toxicity in C57BL/6 mouse infected with AAV-Hepatitis B virus assessed as change in body weight at 15 mg/kg, po bid for 56 days followed by induction of compound washout period for 14 days. It counts as organism-based. The conditions noted are these: in vivo, 1680 h, time 70 day.
The target in a further data set is T1, Cytochrome P450 2B6 (Homo sapiens, UniProt P20813).
T1 sequence (P20813 whole entry): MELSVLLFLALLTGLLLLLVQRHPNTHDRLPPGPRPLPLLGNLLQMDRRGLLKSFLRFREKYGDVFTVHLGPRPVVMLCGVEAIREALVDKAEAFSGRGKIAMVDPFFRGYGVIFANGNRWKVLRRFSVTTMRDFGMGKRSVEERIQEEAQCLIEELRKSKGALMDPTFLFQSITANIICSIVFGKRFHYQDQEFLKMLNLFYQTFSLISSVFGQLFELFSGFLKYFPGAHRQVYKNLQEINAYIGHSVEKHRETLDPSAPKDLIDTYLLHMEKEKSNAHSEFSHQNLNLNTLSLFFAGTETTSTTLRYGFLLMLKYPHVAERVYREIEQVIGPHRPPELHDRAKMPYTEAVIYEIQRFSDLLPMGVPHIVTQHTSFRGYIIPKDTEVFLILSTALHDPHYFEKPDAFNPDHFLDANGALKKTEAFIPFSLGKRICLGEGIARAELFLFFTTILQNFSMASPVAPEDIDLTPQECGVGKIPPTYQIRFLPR
Kind of data set: Induction of CYP2B6 (unknown origin) in human hepatocytes upto 30 uM. The format is ADME, cell-based, Hepatocyte.

In another data set the test system is MDCKII-MDR1. Kind of data set: Substrate activity at p-gp in MDCKII-MDR1 cells incubated for 150 mins. It counts as cell-based. The conditions noted are these: Canis lupus familiaris. In short, it runs like this:
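P-gp substrate test in MDR1-MDCK II and parental MDCK II cells, with or without the P-gp inhibitor GF120918, 150 min incubation. Parent compound run at 2 μM; prodrug at 2, 10 and 100 μM.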

Another data set relates to Nav1.5. Kind of data set: Inhibition of Nav1.5 (unknown origin) expressed in mammalian cells at 10 uM by automated patch-clamp method. It counts as toxicity, cell-based, Homo sapiens. The note with it: mammalian cells expressing Nav1.5. In short, it runs like this:
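Currents of hERG, Nav1.5 or Cav1.2 channels expressed in mammalian cells recorded by automated patch clamp (QPatch 48) at room temperature.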

Data set [18] in a line: Metabolic stability in Cynomolgous monkey hepatocytes assessed as half life at 1 uM incubated upto 180 mins. The note with it: cynomolgus monkey.

The structures appear in SMILES notation. Calls of active or inactive are those of the source. No cut-off for these calls is given here.

`C#CC1(N(COP(=O)([O-])[O-])C(=O)C(=O)c2c(C)c(C(=O)Nc3ccc(F)c(C#N)c3)n(C)c2C)COC1.[Na+].[Na+]`: the fraction unbound at 2 µM in data set [1] was 0.179. Besides, in data set [2], the Drug metabolism entry is on record as “metabolite_detected”.
For the compound `C#CC1(NC(=O)C(=O)c2c(C)c(C(=O)Nc3ccc(F)c(C#N)c3)n(C)c2C)COC1`, the Activity result in data set [3] is on record as “Non-toxic”; in [15], “Non-toxic”; in data set [16] it was “Non-toxic”; in data set [17] it was “Non-toxic”; at Cytochrome P450 2B6, “Not_active”. In addition, the EC50 in the data set with Hepatitis B virus is 1.98 nM. Also, the efflux ratio at 1 h, 1 µM in data set [4] worked out at 7.8. For the same compound, the blood plasma ratio at 1 h, 5 µM is 0.72 in data set [5] and 0.82 in data set [6]. In addition, the Vd in data set [7] is 1 L/kg. The clearance in [8] amounted to 6.09 mL/min/kg. Moreover, the time to peak (Tmax) in [9] was found to be 1.67 h. In data set [10], this compound showed a bioavailability of 62.8%. For the same compound, the half-life in data set [11] was 6.38 h; in data set [14], 14.4 h. For the same compound, in data set [12], the AUC(0-inf) is 2240 ng·h/mL. In [13], this compound returned a maximum concentration (Cmax) of 490 ng/mL. The outcome with MDCKII-MDR1 was Active. For the same compound, the IC50 in the data set on Nav1.5 is > 10000 nM. Besides, in [18], the half-life at 1 µM was > 6 h.

As a reminder, the EC50 is the concentration needed to bring the measured effect to its halfway point. One may read the efflux ratio as the permeability from basolateral to apical divided by that in the opposite direction, in the common usage. The clearance is the rate of elimination divided by the concentration. By Tmax is commonly meant the time at which the peak concentration occurs. As usually defined, the bioavailability is dose-corrected exposure relative to a reference, in per cent. As a reminder, the half-life is the time in which the quantity being followed falls by half. For orientation: AUC(0-inf) means total exposure, with the tail of the curve extrapolated. The Cmax is the peak of the concentration-time curve. As usually defined, the IC50 is the concentration at which inhibition is half-maximal.

Source of the values: ChEMBL document CHEMBL6092224, “The Discovery and Preclinical Profile of ALG-000184, a Prodrug of the Potent Hepatitis B Virus Capsid Assembly Modulator ALG-001075” (J Med Chem, 2024).
